Source: PMC3312795 (European Journal of Medicinal Chemistry, 2012)

What was measured:
[1] = system: SA11 rotavirus; assay: Rotavirus; type: cell-based, rotavirus SA11 (primate G3); details: MA104, in Primates, 24 h, read-out: ED50, rotavirus (SA11) replication, MA104 cells, TCID50 titers at 24 hr post infection, average of at least 3 independent tests
[2] = system: SA11 rotavirus; assay: Rotavirus; type: cell-based, rotavirus SA11 (primate G3); details: SA11, MOI of 2, 12 hr post infection
Outline: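 Confluent MA104 monolayers inoculated 1 hr, PBS-washed, then held in MEM with test compound (below 50 μM; below 20 μM for some) or 0.1% DMSO plus trypsin 1 μg/ml. At 12 hr, IFA: methanol fix (RT, 30 min), anti-VP6 mAb, FITC anti-mouse IgG. Western: lysates sonicated, 10% gel, anti-VP6 with β-actin loading control, chemiluminescent detection.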

[3] = system: Huh-7 cells; assay: Lipid droplet development in Huh-7 cells; type: cell-based, human; details: various concentrations
Outline: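 Spontaneous lipid droplet formation in confluent Huh-7 cells given various concentrations of test compound or 0.1% DMSO mock for 72 hr. Medium then replaced with NBD-cholesterol (1 μg/ml) medium for a further 12 hr. Cells fixed in 4% formaldehyde for 10 min, PBS-washed, and fluorescence viewed by microscopy. Untreated 1-day-old and 4-day-old cells served as references.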

[4] = system: SA11 rotavirus; assay: Pre-treatment of SA11 rotavirus with compound; type: cell-based, rotavirus SA11 (primate G3); details: pre-treatment with compound at 100 M (so in the source), 37 °C for 2 hrs

Row | Structure (SMILES) | EC50 [1] [µM] | anti-rotaviral effects by Western blot analysis and IFA [2] | suppression of increase in lipid droplets [3] | effect of pre-treatment of SA11 rotavirus on viral titer (virucidal effect) [4]
1 | CCC/C=C/C/C=C/C=C/C=N/N1CCCS1(=O)=O [1ba, 2-[(2E,4E,7E)-Undeca-2,4,7-trienylideneamino]-1,1-dioxo-1-isothiazolidine] | – | confirmed | dose-dependent | –
2 | CCC/C=C/C/C=C/C=C/C=N/NN=O [Triacsin C] | – | confirmed | dose-dependent | did not affect the viral titer
3 | CCC/C=C/C/C=C/C=C/CNc1ccc(C(=O)O)cc1 [1e, 4-((2E,4E,7E)-Undeca-2,4,7-trienylamino)benzoic acid] | – | confirmed | dose-dependent | did not affect the viral titer

More lines, main results first:

Row | EC50 [1] [µM] | Structure (SMILES) | anti-rotaviral effects by Western blot analysis and IFA [2] | suppression of increase in lipid droplets [3] | effect of pre-treatment of SA11 rotavirus on viral titer (virucidal effect) [4]
4 | 11.3 to 28.5 | C=C1C(=O)O[C@H](CCCCCCCC)[C@H]1C(=O)O [C75] | – | – | –
5 | 11.3 to 28.5 | C=C(C)[C@@H]1CC[C@]2(C(=O)O)CC[C@]3(C)[C@H](CC[C@@H]4[C@@]5(C)CC[C@H](O)C(C)(C)[C@@H]5CC[C@]43C)[C@@H]12 [Betulinic acid, betulinic acid] | – | – | –
6 | 11.3 to 28.5 | CCCCCCCCCCCCCCCCNc1ccc(C(=O)O)cc1 [PHB, hexadecylamino-p-amino benzoic acid] | – | – | –
